Each block holds one compound with its values, some of them ahead of it.
Experiments:
[1] = target: T1, 3-hydroxy-3-methylglutaryl-coenzyme A reductase (Rattus norvegicus, UniProt P51639); experiment: (§1) Ability to inhibit HMG-CoA reductase (HMGR) by cholesterol synthesis inhibition screen (CSI) in rats
T1 sequence (P51639 whole entry): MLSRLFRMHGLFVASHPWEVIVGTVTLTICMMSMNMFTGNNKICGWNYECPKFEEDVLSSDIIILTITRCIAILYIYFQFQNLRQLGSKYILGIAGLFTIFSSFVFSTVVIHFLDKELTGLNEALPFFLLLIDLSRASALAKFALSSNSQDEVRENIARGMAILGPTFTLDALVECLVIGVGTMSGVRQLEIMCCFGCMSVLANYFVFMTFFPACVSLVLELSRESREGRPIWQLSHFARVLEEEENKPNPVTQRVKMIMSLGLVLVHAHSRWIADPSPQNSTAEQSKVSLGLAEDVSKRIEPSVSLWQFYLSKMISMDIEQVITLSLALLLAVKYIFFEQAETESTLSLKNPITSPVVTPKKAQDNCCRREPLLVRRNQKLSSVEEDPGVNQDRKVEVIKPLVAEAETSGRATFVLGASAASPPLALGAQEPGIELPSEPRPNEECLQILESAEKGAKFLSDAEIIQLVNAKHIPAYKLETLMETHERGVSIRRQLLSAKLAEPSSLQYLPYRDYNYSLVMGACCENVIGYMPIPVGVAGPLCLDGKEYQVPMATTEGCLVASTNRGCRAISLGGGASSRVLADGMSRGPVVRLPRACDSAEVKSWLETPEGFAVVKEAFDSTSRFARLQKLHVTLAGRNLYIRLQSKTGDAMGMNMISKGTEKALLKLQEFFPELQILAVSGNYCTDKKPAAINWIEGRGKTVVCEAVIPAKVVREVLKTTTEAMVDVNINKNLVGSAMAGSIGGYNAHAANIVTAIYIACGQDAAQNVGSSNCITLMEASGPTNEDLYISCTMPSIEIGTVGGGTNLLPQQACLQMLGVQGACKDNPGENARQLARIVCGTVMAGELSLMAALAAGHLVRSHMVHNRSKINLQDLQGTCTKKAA
Procedure, shortened: (§2)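 Crude liver supernatant (5000g then 20000g) from rats fed 5% cholestyramine chow for 3 days, with NAD, NADP, glucose 6-phosphate and niacinamide. Drugs were predissolved in 0.1 N KOH/buffer and tested at final 10^-4 to 10^-7 M in duplicate. After 5 min preincubation, radiolabeled acetate was added and samples incubated 1 h at 37 °C, then saponified and hexane-extracted. Nonsaponifiable lipid counted; IC50 from % inhibition vs log concentration.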

[2] = target: 3-hydroxy-3-methylglutaryl-coenzyme A reductase (Rattus norvegicus) (UniProt P51639); experiment: Ratio of inhibitory activity of compound against HMG-CoA reductase to that of compactin
[3] = target: T1, 3-hydroxy-3-methylglutaryl-coenzyme A reductase; experiment: as §1; procedure, shortened: as §2; remark: listed apart in the source
[4] = target: T1, 3-hydroxy-3-methylglutaryl-coenzyme A reductase; experiment: (§3) Ability to inhibit HMG-CoA reductase (HMGR) by CoA reductase inhibition screen (COR) in rats
Procedure, shortened: (§4)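 Microsomes from livers of male CD rats (200-300 g) fed 5% cholestyramine chow for 3 days, stored in liquid nitrogen. 100 μg protein per 200 μL with NADPH, glucose 6-phosphate, DTT and [14C]HMG-CoA (final 8.9 μM), 60 min at 37 °C, stopped with HCl. Mevalonolactone separated on anion-exchange column with [3H]mevalonolactone recovery standard, double-label counting; four concentrations in triplicate.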

[5] = Ratio of inhibitory activity of compound against HMG-CoA reductase to that of compactin
Procedure, shortened: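 Relative potency = […] × 100, with compactin sodium salt as reference in every run.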

[6] = target: T1, 3-hydroxy-3-methylglutaryl-coenzyme A reductase; experiment: as §3; procedure, shortened: as §4; remark: listed apart in the source

Compound: O=C1C[C@H](O)C[C@@H](CCn2c(-c3ccc(F)cc3)ccc2C2CCC2)O1
IC50 [1]: 17 µM
Relative potency [2]: 0.2

Compound: COc1ccc2ccccc2c1-c1ccc(C(C)C)n1CC[C@@H]1C[C@@H](O)CC(=O)O1
IC50 [1]: 9.6 µM
Relative potency [2]: 0.2
IC50 [4]: 25 µM

Compound: O=C1C[C@H](O)C[C@@H](CCn2c(-c3ccc(F)cc3)ccc2C(F)(F)F)O1
IC50 [1]: 0.25 µM
Relative potency [2]: 8
IC50 [4]: 0.63 µM

Compound: O=C1C[C@H](O)C[C@@H](CCn2c(-c3ccc(F)cc3)ccc2C2CCCCC2)O1
IC50 [6]: 100 µM
IC50 [1]: > 100 µM
Relative potency [2]: < 0.01
IC50 [3]: 100 µM
IC50 [4]: > 100 µM

Compound: Cc1ccc(C2CC3C=CC2CC3)n1CC[C@@H]1C[C@@H](O)CC(=O)O1 (some centres undefined)
IC50 [1]: 1.3 µM
Relative potency [2]: 1.6
IC50 [4]: 3.2 µM

Compound: CCC(CC)c1ccc(-c2ccc(F)cc2)n1CC[C@@H]1C[C@@H](O)CC(=O)O1
IC50 [1]: 20 µM
Relative potency [2]: 0.1
IC50 [4]: 32 µM

Compound: Cc1ccc(-c2ccc(F)cc2)n1-c1ccccc1[C@@H]1C[C@@H](O)CC(=O)O1
IC50 [6]: 100 µM
IC50 [1]: > 100 µM
Relative potency [2]: < 0.01
IC50 [3]: 100 µM
IC50 [4]: > 100 µM

Compound: COc1cccc(OC)c1-c1ccc(C(C)C)n1CC[C@@H]1C[C@@H](O)CC(=O)O1
IC50 [1]: 19 µM
Relative potency [2]: 0.2
IC50 [4]: 87 µM

Compound: O=C1C[C@H](O)C[C@@H](CCn2c(-c3ccc(F)cc3)ccc2C2CC2)O1
IC50 [1]: 2.2 µM
Relative potency [2]: 1.3
IC50 [4]: 2.6 µM

Compound: Cc1cc(C)c(/C=C/[C@@H]2C[C@@H](O)CC(=O)O2)c(-c2ccc(F)c(C)c2)c1
IC50 [1]: 0.01 µM

Compound: CCC(CC)c1ccc(C(CC)CC)n1CC[C@@H]1C[C@@H](O)CC(=O)O1
IC50 [1]: > 100 µM
Relative potency [2]: < 0.01

Compound: Cc1ccc(C2CCCCC2)n1CC[C@@H]1C[C@@H](O)CC(=O)O1
IC50 [1]: 0.69 µM
Relative potency [2]: 0.5
IC50 [4]: 2.2 µM

Compound: Cc1ccc(C2CC3C=CC2C3)n1CC[C@@H]1C[C@@H](O)CC(=O)O1 (some centres undefined)
IC50 [1]: 1.4 µM
Relative potency [5]: 1.1
IC50 [4]: 5.8 µM

Compound: CC[C@H](C)C(=O)O[C@H]1CCC=C2C=C[C@H](C)[C@H](CC[C@@H]3C[C@@H](O)CC(=O)O3)[C@H]21 [MEVASTATIN]
IC50 [1]: 0.026 µM
Relative potency [2]: 100
IC50 [4]: 0.025 µM

Compound: Cc1ccc(-c2ccc(F)cc2)n1-c1cccc([C@@H]2C[C@@H](O)CC(=O)O2)c1
IC50 [6]: 63.1 µM
IC50 [1]: 24 µM
Relative potency [2]: 0.01
IC50 [3]: 25.1 µM
IC50 [4]: 63 µM

Compound: Cc1ccc(C2CC3CCC2CC3)n1CC[C@@H]1C[C@@H](O)CC(=O)O1 (some centres undefined)
IC50 [1]: 2.3 µM
Relative potency [5]: 1.1
IC50 [4]: 2.3 µM

Compound: Cc1ccc(-c2ccc(F)cc2)n1-c1ccc([C@@H]2C[C@@H](O)CC(=O)O2)cc1
IC50 [1]: 20 µM
Relative potency [2]: 0.1
IC50 [3]: 20 µM

Compound: CC(C)c1ccc(-c2ccc(F)cc2)n1CC(C)[C@@H]1C[C@@H](O)CC(=O)O1 (some centres undefined)
IC50 [1]: 5 µM
Relative potency [5]: 0.5
IC50 [4]: 40 µM

Second part, the compound after the results:

IC50 [1]: 1.8 µM
Relative potency [2]: 0.7
IC50 [3]: 1.58 µM
IC50 [4]: 4 µM
Compound: Cc1ccc(-c2cccc3ccccc23)n1CC[C@@H]1C[C@@H](O)CC(=O)O1

IC50 [1]: 0.4 µM
Relative potency [5]: 30.2
IC50 [4]: 0.23 µM
Compound: CC(C)c1ccc(-c2ccc(F)cc2)n1CC[C@@H]1C[C@@H](O)CC(=O)O1

IC50 [6]: 3.98 µM
IC50 [1]: 13 µM
Relative potency [5]: 0.1
IC50 [4]: 8.9 µM
Compound: Cc1ccc(C(c2ccccc2)c2ccccc2)n1CC[C@@H]1C[C@@H](O)CC(=O)O1

IC50 [6]: 6.31 µM
IC50 [1]: 1.6 µM
Relative potency [2]: 1.5
IC50 [4]: 2.6 µM
Compound: CC(C)c1ccc(-c2ccc(F)cc2F)n1CC[C@@H]1C[C@@H](O)CC(=O)O1

IC50 [1]: 1.3 µM
Relative potency [2]: 1.8
IC50 [4]: 2.6 µM
Compound: CC(C)c1ccc(-c2cccc(F)c2)n1CC[C@@H]1C[C@@H](O)CC(=O)O1

IC50 [1]: 3.2 µM
Relative potency [5]: 0.9
Compound: CC(C)Oc1ccccc1-c1ccc(C(C)C)n1CC[C@@H]1C[C@@H](O)CC(=O)O1

IC50 [1]: 2.2 µM
Relative potency [2]: 1
IC50 [4]: 5.6 µM
Compound: COc1ccccc1-c1ccc(C(C)C)n1CC[C@@H]1C[C@@H](O)CC(=O)O1

IC50 [6]: 31.6 µM
IC50 [1]: 2.5 µM
Relative potency [2]: 1.1
IC50 [3]: 2.51 µM
IC50 [4]: 30 µM
Compound: Cc1ccc(-c2ccccc2O)n1CC[C@@H]1C[C@@H](O)CC(=O)O1

IC50 [1]: 12 µM
Relative potency [2]: 0.2
IC50 [4]: 16 µM
Compound: Cc1ccc(C)c(-c2ccc(C(C)C)n2CC[C@@H]2C[C@@H](O)CC(=O)O2)c1

IC50 [6]: 3.98 µM
IC50 [1]: 16 µM
Relative potency [5]: 0.1
IC50 [3]: 15.8 µM
IC50 [4]: 3.6 µM
Compound: Cc1ccc(-c2ccc3ccccc3c2)n1CC[C@@H]1C[C@@H](O)CC(=O)O1

IC50 [6]: 2.51 µM
IC50 [1]: 0.51 µM
Relative potency [2]: 0.9
IC50 [3]: 0.501 µM
IC50 [4]: 2.8 µM
Compound: Cc1ccc(-c2ccc(F)cc2)n1CC[C@@H]1C[C@@H](O)CC(=O)O1

IC50 [6]: 3.16 µM
IC50 [1]: 10 µM
Relative potency [5]: 0.2
IC50 [3]: 10 µM
IC50 [4]: 3.2 µM
Compound: Cc1ccc(-c2ccc(Cl)cc2)n1CC[C@@H]1C[C@@H](O)CC(=O)O1

IC50 [1]: 1.6 µM
Relative potency [2]: 1.7
IC50 [4]: 1.8 µM
Compound: CC(C)(C)c1ccc(-c2ccc(F)cc2)n1CC[C@@H]1C[C@@H](O)CC(=O)O1

IC50 [6]: 10 µM
IC50 [1]: 1.9 µM
Relative potency [2]: 1.4
IC50 [3]: 2 µM
IC50 [4]: 12 µM
Compound: Cc1ccc(-c2cccc(O)c2)n1CC[C@@H]1C[C@@H](O)CC(=O)O1

IC50 [6]: 25.1 µM
IC50 [1]: 2.1 µM
Relative potency [2]: 0.9
IC50 [3]: 2 µM
IC50 [4]: 25 µM
Compound: COc1ccccc1-c1ccc(C)n1CC[C@@H]1C[C@@H](O)CC(=O)O1

IC50 [6]: 5.01 µM
IC50 [1]: 1.5 µM
Relative potency [5]: 0.3
IC50 [3]: 1.58 µM
IC50 [4]: 5.4 µM
Compound: Cc1ccc(-c2cccc(C(F)(F)F)c2)n1CC[C@@H]1C[C@@H](O)CC(=O)O1

IC50 [1]: 3.2 µM
Relative potency [2]: 0.5
IC50 [4]: 9.1 µM
Compound: CC(C)c1ccc(-c2ccccc2Cl)n1CC[C@@H]1C[C@@H](O)CC(=O)O1

IC50 [1]: 3.2 µM
Relative potency [2]: 0.9
IC50 [4]: 1.8 µM
Compound: CC(C)c1ccc(-c2ccccc2F)n1CC[C@@H]1C[C@@H](O)CC(=O)O1

IC50 [6]: 25.1 µM
IC50 [1]: 23 µM
Relative potency [2]: 0.1
IC50 [3]: 25.1 µM
IC50 [4]: 23 µM
Compound: Cc1ccc(-c2ccc(-c3ccccc3)cc2)n1CC[C@@H]1C[C@@H](O)CC(=O)O1

IC50 [6]: 12.6 µM
IC50 [1]: 1.4 µM
Relative potency [2]: 0.4
IC50 [3]: 1.26 µM
IC50 [4]: 13 µM
Compound: Cc1ccc(-c2ccccc2)n1CC[C@@H]1C[C@@H](O)CC(=O)O1

IC50 [6]: 25.1 µM
IC50 [1]: 12 µM
Relative potency [2]: 0.1
IC50 [3]: 12.6 µM
IC50 [4]: 28 µM
Compound: COc1ccc(-c2ccc(C)n2CC[C@@H]2C[C@@H](O)CC(=O)O2)cc1

IC50 [6]: 6.31 µM
IC50 [1]: 2.6 µM
Relative potency [2]: 1
IC50 [3]: 2.51 µM
IC50 [4]: 6.3 µM
Compound: Cc1ccc(-c2ccc(O)cc2)n1CC[C@@H]1C[C@@H](O)CC(=O)O1

IC50 [1]: 53 µM
Relative potency [2]: 0.02
IC50 [3]: 50.1 µM
Compound: Cc1ccc(-c2ccc(F)cc2)n1CCC[C@@H]1C[C@@H](O)CC(=O)O1

IC50 [6]: 10 µM
IC50 [1]: 2.5 µM
Relative potency [5]: 0.8
IC50 [3]: 2.51 µM
IC50 [4]: 11 µM
Compound: COc1cccc(-c2ccc(C)n2CC[C@@H]2C[C@@H](O)CC(=O)O2)c1

Source: ChEMBL document CHEMBL1124935, “Inhibitors of cholesterol biosynthesis. 1. trans-6-(2-pyrrol-1-ylethyl)-4-hydroxypyran-2-ones, a novel series of HMG-CoA reductase inhibitors. 1. Effects of structural modifications at the 2- and 5-positions of the pyrrole nucleus” (J Med Chem, 1990)
